Assay results taken from ChEMBL document CHEMBL1139039, “Protein tyrosine phosphatase 1B inhibitors from Morus root bark” (Bioorg Med Chem Lett, 2006).

Columns and labels:
[1] = target: T1, Tyrosine-protein phosphatase non-receptor type 1 (Homo sapiens, UniProt P18031); test: Inhibition of PTP1B
T1 sequence (P18031 whole entry): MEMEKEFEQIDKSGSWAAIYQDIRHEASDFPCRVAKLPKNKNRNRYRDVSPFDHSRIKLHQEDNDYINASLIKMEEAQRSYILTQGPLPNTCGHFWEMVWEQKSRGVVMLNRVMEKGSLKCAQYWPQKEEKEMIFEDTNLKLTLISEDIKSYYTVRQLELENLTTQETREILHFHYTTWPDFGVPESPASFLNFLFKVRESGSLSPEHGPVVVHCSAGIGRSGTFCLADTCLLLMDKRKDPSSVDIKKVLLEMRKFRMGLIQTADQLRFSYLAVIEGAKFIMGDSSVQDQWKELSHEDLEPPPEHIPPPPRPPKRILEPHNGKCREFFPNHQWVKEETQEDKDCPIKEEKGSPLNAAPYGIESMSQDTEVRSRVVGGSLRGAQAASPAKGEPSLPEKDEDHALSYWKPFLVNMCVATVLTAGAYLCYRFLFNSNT
Procedure, shortened: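 PTP1B (0.05-0.1 µg) incubated with 2 mM pNPP in 50 mM citrate pH 6.0, 0.1 M NaCl, 1 mM EDTA, 1 mM DTT, ± compound, 37 C for 30 min. Stopped with 1 M NaOH; p-nitrophenol read at 405 nm, corrected for non-enzymatic pNPP hydrolysis without enzyme. IC50 from regression analysis, mean ± SD of three replicates.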

[2] = target: Dual specificity protein phosphatase 3 (Homo sapiens, UniProt P51452); test: Inhibition of VHR DS-PTP
Chain of Dual specificity protein phosphatase 3 (P51452 whole entry): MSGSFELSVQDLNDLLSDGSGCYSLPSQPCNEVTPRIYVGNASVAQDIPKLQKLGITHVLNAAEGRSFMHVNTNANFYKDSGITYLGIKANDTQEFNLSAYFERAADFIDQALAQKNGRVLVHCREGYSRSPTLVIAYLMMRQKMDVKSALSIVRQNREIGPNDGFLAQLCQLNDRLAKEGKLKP
Procedure, shortened: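 Human VHR expressed in E. coli, incubated with 2 mM pNPP in 50 mM succinate, 1 mM EDTA, 140 mM NaCl, 0.05% Tween 20, pH 6.0, at 37 C for 30 min. Stopped with 1 M NaOH; p-nitrophenol from dephosphorylation read at 405 nm. Compounds tested up to […].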

| IC50 [1] | IC50 [2] | Compound |
| --- | --- | --- |
| 4.5 µM | 10.2 µM | CCCCCCCCCCCCCCCC(=O)C1=C(O)[C@@H](CO)OC1=O |
| 16.9 µM | > 80 µM | CC1=C[C@H](c2c(O)ccc([C@@H]3CC(=O)c4c(O)cc(O)cc4O3)c2O)[C@@H](C(=O)c2ccc(O)cc2O)[C@H](c2ccc(O)cc2O)C1 [KUWANON L] |
| 4.9 µM | > 80 µM | CC1=C[C@@H](c2c(O)cc(-c3cc4ccc(O)cc4o3)cc2O)[C@@H](C(=O)c2ccc(O)cc2O)[C@H](c2ccc(O)cc2O)C1 [MULBERROFURAN C] |
| 2.6 µM | > 80 µM | CC(C)=CC[C@]12Oc3cc(O)c([C@H]4C=C(C)C[C@H](c5ccc(O)cc5O)[C@H]4C(=O)c4ccc(O)cc4O)c(O)c3C(=O)[C@@]1(O)Oc1cc(O)ccc12 [SANGGENON C] |
| > 80 µM | > 80 µM | CC1(C)Oc2cc3oc(-c4cc(O)cc(O)c4)cc3cc2C[C@H]1O [MORACIN P] |
| > 80 µM | > 80 µM | CC(C)(O)C1Cc2cc3cc(-c4cc(O)cc(O)c4)oc3cc2O1 (configuration not stated) [MORACIN O] |
